# Results: ChEMBL document CHEMBL4825680, “Structure-based discovery of potent and selective small-molecule inhibitors targeting signal transducer and activator of transcription 3 (STAT3)” (Eur J Med Chem, 2021)
# Calls of active or inactive are those of the source. The rule behind the calls is not given here.
# What was measured:
# [1] = target: T1, Signal transducer and activator of transcription 3 (Homo sapiens, UniProt P40763); test: Inhibition of STAT3 phosphorylation at Tyr705 residue in human MDA231-LM2-4175 cells after 3 hrs by Western blotting analysis; format: cell-based; settings: dose 0.3-3 µM
# T1 sequence (P40763 whole entry): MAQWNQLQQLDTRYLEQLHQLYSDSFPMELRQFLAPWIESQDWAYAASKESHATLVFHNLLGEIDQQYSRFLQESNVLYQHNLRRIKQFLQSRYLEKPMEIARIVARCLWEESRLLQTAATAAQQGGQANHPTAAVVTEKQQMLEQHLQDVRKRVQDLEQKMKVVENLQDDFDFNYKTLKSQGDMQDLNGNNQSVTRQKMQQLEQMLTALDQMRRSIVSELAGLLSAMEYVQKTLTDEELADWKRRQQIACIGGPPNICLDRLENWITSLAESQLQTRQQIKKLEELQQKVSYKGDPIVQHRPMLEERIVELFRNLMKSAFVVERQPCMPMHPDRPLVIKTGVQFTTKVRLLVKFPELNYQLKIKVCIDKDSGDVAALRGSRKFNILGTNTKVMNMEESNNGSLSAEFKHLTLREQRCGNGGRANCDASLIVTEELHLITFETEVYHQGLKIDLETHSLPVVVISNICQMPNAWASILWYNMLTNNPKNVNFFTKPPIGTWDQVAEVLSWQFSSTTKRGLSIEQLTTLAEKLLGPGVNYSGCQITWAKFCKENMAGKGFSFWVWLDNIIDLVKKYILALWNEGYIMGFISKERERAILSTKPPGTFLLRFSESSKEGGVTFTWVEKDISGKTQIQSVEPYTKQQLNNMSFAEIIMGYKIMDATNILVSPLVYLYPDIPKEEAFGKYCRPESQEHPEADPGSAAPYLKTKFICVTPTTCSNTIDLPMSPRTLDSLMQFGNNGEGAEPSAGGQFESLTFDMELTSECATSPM
# [2] = test system: MDA-MB-468; test: Effect on total STAT3 level in human MDA-MB-468 cells at 0.3 to 3 uM measured after 3 hrs by Western blot analysis; format: functional, cell-based; settings: dose 0.3-3 µM
# Summary of the method: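 Breast cancer cells were treated with vehicle (0.1% DMSO) or compound, then lysed in RIPA with PMSF and phosphatase inhibitors. 20–50 μg protein was run on 8 or 12% SDS-PAGE, blotted to PVDF, blocked in 5% BSA, probed with primary antibodies overnight at 4 °C, then HRP secondaries, with ECL detection.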
# [3] = target: T1, Signal transducer and activator of transcription 3; test: Inhibition of Flag-tagged STAT3 dimerization (unknown origin) expressed in HEK293T cells preincubated for 3 hrs followed by IL-3 stimulation by immunoprecipitation analysis; format: cell-based; settings: dose 1-3 µM
# [4] = target: T2, Signal transducer and activator of transcription 5A (Homo sapiens) (UniProt P42229); test: Inhibition of STAT5 DNA binding in human MDA-MB-231 cells at 3 uM after 3 hrs by EMSA analysis; format: cell-based
# T2 sequence (whole entry): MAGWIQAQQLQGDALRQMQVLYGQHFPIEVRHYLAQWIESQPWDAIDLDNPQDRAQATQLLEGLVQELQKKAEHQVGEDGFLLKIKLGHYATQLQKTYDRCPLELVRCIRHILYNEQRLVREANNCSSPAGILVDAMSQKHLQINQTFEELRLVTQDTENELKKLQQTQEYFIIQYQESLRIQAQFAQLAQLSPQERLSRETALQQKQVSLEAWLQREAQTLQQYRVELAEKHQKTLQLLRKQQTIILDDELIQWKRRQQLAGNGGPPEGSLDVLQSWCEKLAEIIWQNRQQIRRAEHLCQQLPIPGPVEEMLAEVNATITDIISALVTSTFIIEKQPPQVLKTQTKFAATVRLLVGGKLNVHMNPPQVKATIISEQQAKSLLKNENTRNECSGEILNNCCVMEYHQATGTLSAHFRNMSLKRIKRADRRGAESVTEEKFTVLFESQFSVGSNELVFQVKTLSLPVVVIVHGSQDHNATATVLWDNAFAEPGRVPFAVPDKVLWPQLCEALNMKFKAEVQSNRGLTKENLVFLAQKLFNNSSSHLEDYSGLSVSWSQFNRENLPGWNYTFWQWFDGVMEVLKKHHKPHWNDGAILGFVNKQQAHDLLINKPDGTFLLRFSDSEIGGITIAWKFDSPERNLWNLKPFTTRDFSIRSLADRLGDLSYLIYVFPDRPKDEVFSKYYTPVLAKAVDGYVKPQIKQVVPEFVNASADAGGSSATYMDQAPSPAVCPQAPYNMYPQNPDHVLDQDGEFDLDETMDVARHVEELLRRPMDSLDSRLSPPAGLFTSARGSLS
# Summary of the method: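 Cells exposed to vehicle or compound for 3 h. Nuclear extracts prepared and BCA-quantified. Nuclear protein (8–10 µg) incubated with biotinylated STAT3 or STAT5 probe, resolved on 6% native polyacrylamide gel, transferred to nylon membrane and detected with a gel-shift kit.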
# [5] = target: T1, Signal transducer and activator of transcription 3; test: Inhibition of STAT3 dependent transcriptional activity (unknown origin) expressed in HEK293T cells at 1 to 3 uM after 24 hrs by Dual-luciferase reporter gene assay; format: cell-based; settings: dose 1-3 µM
# Summary of the method: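 HEK-293T cells (2.5×10^4/well) co-transfected with pGL3-STAT3 (seven STAT3 binding-site copies; 50 ng), STAT3C (50 ng) and TK-Renilla (40 ng). After 24 h, treated with vehicle or compound for 24 h. Dual firefly/Renilla luciferase read on a luminometer.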
# [6] = test system: HCC70; test: Inhibition of colony formation in human HCC70 cells at 0.3 uM after 10 to 15 days by crystal violet staining based assay; format: functional, cell-based; settings: time 10-15 day
# Summary of the method: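 Cells seeded at 0.5×10^3–1×10^3 per well; compound added the next day. Medium and compound renewed every 2–3 days. After about 10–15 days, colonies fixed with 4% paraformaldehyde, stained with crystal violet, scanned and quantified by image analysis. Triplicate.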
# [7] = test system: MDA-MB-231; test: Induction of apoptosis in human MDA-MB-231 cells assessed as necrotic cells at 3 uM after 48 hrs by Annexin-V-FITC/propidium iodide staining based flow cytometric analysis (Rvb =0.543%); format: functional
# [8] = Induction of apoptosis in human MDA231-LM2-4175 cells assessed as early apoptotic cells at 1 uM after 48 hrs by Annexin-V-FITC/propidium iodide staining based flow cytometric analysis (reference value: 2.49%); format: functional
# [9] = test system: MDA-MB-231; test: Induction of apoptosis in human MDA-MB-231 cells assessed as increase in caspase-7 cleavage at 3 uM after 48 hrs by Western blot analysis; format: functional, cell-based
# Summary of the method: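 Cells were treated with vehicle (0.1% DMSO) or compound, then analysed by western blot of RIPA lysates (20–50 μg protein, SDS-PAGE, PVDF) for PARP and cleaved caspase-7, with β-actin as loading control. Three independent experiments.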
# [10] = Half life in Sprague-Dawley rat at 10 mg/kg, po measured up to 24 hrs by LC-MS/MS analysis; format: ADME, organism-based; settings: in vivo
# Summary of the method: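 Male SD rats given a single oral dose of 10 mg/kg in DMSO/0.5% HPMC (5/95, v/v). Blood was drawn at 0.25, 0.5, 1, 2, 4, 8 and 24 h, and plasma was analysed by LC-MS/MS on a BEH phenyl column with a formic acid water/acetonitrile mobile phase.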
# [11] = Toxicity in mouse xenografted with human MDA-MB-231-4175 cells assessed as morphological change in spleen at 5 to 15 mg/kg, […] once daily for 20 days by HE staining based assay; format: organism-based; settings: in vivo, iv, 480 h, dose 5-15 mg/kg, time 20 day
# Summary of the method: (§1)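 Female NOD-SCID mice aged 4–5 weeks, given 2×10^6–3×10^6 MDA-MB-231-4175 cells subcutaneously in the flank. At about 100 mm³ tumour volume, randomised n=6/group: vehicle (PBS with 15% Cremophor EL), 5 or 15 mg/kg intraperitoneally daily. Killed at day 20; heart, liver, spleen, lung and kidney collected for morphological examination.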
# [12] = Toxicity in NOD/SCID mouse xenografted with patient-derived breast cancer cells assessed as morphological change in liver at 5 to 15 mg/kg, […] once daily for 20 days by HE staining based assay; format: organism-based; settings: in vivo, iv, dose 5-15 mg/kg, time 20 day
# Summary of the method: as §1, with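 “implanted” for “aged 4–5 weeks, given 2×10^6–3×10^6 MDA-MB-231-4175 cells”, “flank with about 2 mm³ TNBC PDX fragments.” for “flank.”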
compound,measurement,setting,value
O=C(Cc1c(-c2ccccc2)nc2ccccn12)Nc1ccc2c(c1)S(=O)(=O)C=C2,inhibition,[1],Dose-Dependent Effect
same,Activity,[2],inactive
same,inhibition,[3],Dose-Dependent Effect
same,inhibition,[4],inactive
same,inhibition,[5],Active
same,inhibition,[6],Active
same,Activity,[7],2.09%
same,Activity,[8],6.17%
same,Activity,[9],Active
same,half-life,[10],1.46 h
same,Activity,[11],Non-Toxic
same,Activity,[12],Non-Toxic
